This is an account of results in ChEMBL document CHEMBL4715838, “Novel diosgenin derivatives containing 1,3,4-oxadiazole/thiadiazole moieties as potential antitumor agents: Design, synthesis and cytotoxic evaluation” (Eur J Med Chem, 2020).

In one assay the test system is GES1. As to the kind of experiment: Cytotoxicity against human GES1 cells assessed as reduction in cell viability measured after 48 hrs by MTT assay. Type of assay: cell-based. The conditions noted are these: GES1, 48 h. In a few lines:
(§1)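 Cells in DMEM with 10% FBS, penicillin/streptomycin, 37 °C, 5% CO2. Seeded at 5×10^3 per well directly into medium holding graded concentrations of sample and incubated 48 h. MTT (5 mg/mL in PBS) added for 4 h, medium replaced with DMSO, absorbance read at 492 nm. IC50 taken as the concentration giving 50% inhibition of proliferation; three replicates, means ± SD.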
In general terms: Tetrazolium dyes change colour on reduction, which living cells bring about.

A further assay relates to HCT-116. As to the kind of experiment: Cytotoxicity against human HCT-116 cells assessed as reduction in cell viability measured after 48 hrs by MTT assay. In kind it is functional, cell-based. Conditions: HCT-116, 48 h. In a few lines:
as §1

The next assay relates to MCF7. As to the kind of experiment: Cytotoxicity against human MCF7 cells assessed as reduction in cell viability measured after 48 hrs by MTT assay. In kind it is functional, cell-based. Conditions: MCF7, 48 h. In a few lines: as §1
A further assay concerns HepG2. As to the kind of experiment: Cytotoxicity against human HepG2 cells assessed as reduction in cell viability measured after 48 hrs by MTT assay. Conditions: HepG2, 48 h. In kind it is functional, cell-based. In a few lines:
as §1

A further assay has as its system A549. As to the kind of experiment: Cytotoxicity against human A549 cells assessed as reduction in cell viability measured after 48 hrs by MTT assay. Type of assay: functional, cell-based. Conditions: A549, 48 h. In a few lines: as §1

For orientation: IC50 means the concentration needed to halve the response being measured. On to `Cc1nnc([C@H](C)CC[C@H]2O[C@H]3C[C@H]4[C@@H]5CC=C6C[C@@H](O)CC[C@]6(C)[C@H]5CC[C@]4(C)[C@H]3[C@@H]2C)o1`, for which the IC50 with GES1 was found to be 72.8 µM; with HCT-116, 51.6 µM; with MCF7, 20.4 µM; in the assay on HepG2, 34.2 µM; in the assay with A549, 30.4 µM.

For `C[C@H]1[C@H]2[C@H](C[C@H]3[C@@H]4CC=C5C[C@@H](O)CC[C@]5(C)[C@H]4CC[C@]23C)O[C@@H]1CC[C@@H](C)c1nnc(-c2cccnc2)s1`, the IC50 in the assay on GES1 was 354 µM; in the assay with HCT-116, 51.6 µM; in the assay with MCF7, more than 100 µM; with HepG2, 8.83 µM; in the assay with A549, 7.68 µM.

`CC(=O)O[C@H]1CC[C@@]2(C)C(=CC[C@H]3[C@@H]4C[C@@H]5O[C@H](CC[C@H](C)c6nnc(-c7cccc8ccccc78)s6)[C@@H](C)[C@@H]5[C@@]4(C)CC[C@@H]32)C1`: the IC50 in the assay on HCT-116 and with A549 was more than 100 µM throughout.

Consider `COc1ccc(-c2nnc([C@H](C)CC[C@H]3O[C@H]4C[C@H]5[C@@H]6CC=C7C[C@@H](O)CC[C@]7(C)[C@H]6CC[C@]5(C)[C@H]4[C@@H]3C)o2)cc1`, for which the IC50 in the assay with HCT-116 was more than 100 µM.

Take `C[C@H]1[C@H]2[C@H](C[C@H]3[C@@H]4CC=C5C[C@@H](O)CC[C@]5(C)[C@H]4CC[C@]23C)O[C@@H]1CC[C@@H](C)c1nnc(-c2ccccc2)o1`: the IC50 with GES1 was 120 µM; in the assay on HCT-116, more than 100 µM; in the assay with MCF7, 53 µM; with HepG2, 39.5 µM; in the assay on A549, 64.2 µM.

For the molecule `COc1ccc(-c2nnc([C@H](C)CC[C@H]3O[C@H]4C[C@H]5[C@@H]6CC=C7C[C@@H](O)CC[C@]7(C)[C@H]6CC[C@]5(C)[C@H]4[C@@H]3C)s2)cc1`, the IC50 in the assay with GES1 is 209 µM; in the assay on HCT-116, more than 100 µM; with MCF7 it was more than 100 µM; in the assay with HepG2, 23.1 µM; in the assay on A549 it was 16.4 µM.

As for `CC(=O)O[C@H]1CC[C@@]2(C)C(=CC[C@H]3[C@@H]4C[C@@H]5O[C@H](CC[C@H](C)c6nnc(-c7cccc8ccccc78)o6)[C@@H](C)[C@@H]5[C@@]4(C)CC[C@@H]32)C1`, the IC50 with GES1 came out at 70.1 µM.

With `COc1ccc(-c2nnc([C@H](C)CC[C@H]3O[C@H]4C[C@H]5[C@@H]6CC=C7C[C@@H](OC(C)=O)CC[C@]7(C)[C@H]6CC[C@]5(C)[C@H]4[C@@H]3C)o2)cc1`, in the assay on GES1, the concentration for half-maximal inhibition (IC50) amounted to 151 µM.

`CC(=O)O[C@H]1CC[C@@]2(C)C(=CC[C@H]3[C@@H]4C[C@@H]5O[C@H](CC[C@@H](C)c6nnc(C)s6)[C@@H](C)[C@@H]5[C@@]4(C)CC[C@@H]32)C1`: the IC50 in the assay with GES1 was 75.8 µM; in the assay on HCT-116, more than 100 µM; in the assay with MCF7, 47.7 µM; in the assay with HepG2, 34.2 µM; in the assay with A549 it was 40.3 µM.

`CC(=O)O[C@H]1CC[C@@]2(C)C(=CC[C@H]3[C@@H]4C[C@@H]5O[C@H](CC[C@@H](C)c6nnc(C)o6)[C@@H](C)[C@@H]5[C@@]4(C)CC[C@@H]32)C1`: the IC50 with GES1 amounted to 98.2 µM; with HCT-116, 78.8 µM; in the assay on MCF7 it was 44.8 µM; with HepG2, 57.6 µM; in the assay on A549, 34.4 µM.

`CC(=O)O[C@H]1CC[C@@]2(C)C(=CC[C@H]3[C@@H]4C[C@@H]5O[C@H](CC[C@@H](C)c6nnc(-c7cccnc7)o6)[C@@H](C)[C@@H]5[C@@]4(C)CC[C@@H]32)C1`: the IC50 with GES1 is 62.4 µM; with HCT-116 it was 72.5 µM; in the assay with MCF7, more than 100 µM; in the assay on HepG2 it was 82.6 µM; with A549 it was 33.5 µM.

Take `CO[C@@]12[C@H](COC(N)=O)C3=C(C(=O)C(C)=C(N)C3=O)N1C[C@@H]1N[C@@H]12` [MITOMYCIN]: the IC50 was determined as 21.1 µM in the assay on GES1; 11 µM in the assay with HCT-116; 16.7 µM in the assay on MCF7; 32.6 µM in the assay with HepG2; 11 µM in the assay on A549.
